# Measured values as given in ChEMBL document CHEMBL4130485, “Inhibitors of Yellow Fever Virus replication based on 1,3,5-triphenyl-4,5-dihydropyrazole scaffold: Design, synthesis and antiviral evaluation” (Eur J Med Chem, 2017).
# Activity calls are given as the source filed them. No cut-off for these calls is given here.
# What was measured:
# [1] = tested on: Vaccinia virus; assay: Antiviral activity against Vaccinia virus Lister ATCC VR 1549 infected in African green monkey Vero 76 cells assessed as protection against virus-induced cytopathic effect after 3 days by crystal violet staining-based plaque reduction assay; assay type: functional, organism-based; conditions: Orthopoxvirus vaccinia, ATCC VR 1549, Vero 76, 72 h
# [2] = tested on: Human alphaherpesvirus 1; assay: Antiviral activity against Human herpesvirus 1 KOS ATCC VR 1493 infected in African green monkey Vero 76 cells assessed as protection against virus-induced cytopathic effect after 3 days by crystal violet staining-based plaque reduction assay; assay type: functional, organism-based; conditions: Human alphaherpesvirus 1, KOS, Vero 76, 72 h
# [3] = tested on: Yellow fever virus; assay: (§1) Antiviral activity against Yellow fever virus 17D vaccine (Stamaril Pasteur J07B01) infected in golden hamster BHK21 cells assessed as protection against virus-induced cytopathic effect after 3 to 4 days by MTT assay; assay type: functional, organism-based; conditions: BHK-21
# How it was run: (§2)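 BHK-21 cells (MDBK for BVDV) seeded at 5×10^4 (BHK) or 3×10^4 (MDBK) cells/well and grown overnight to confluence. Infected at m.o.i. 0.01 in maintenance MEM-Earle with 0.5% inactivated FBS. Serial compound dilutions added 2 h later (final 100, 20, 4, 0.8 µM; DMSO ≤0.1%). Viability read by MTT after 3–4 days at 37 °C. EC50 obtained by linear regression against untreated controls; mean of three determinations.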
# [4] = tested on: Mammalian orthoreovirus 1; assay: Antiviral activity against Reovirus 1 infected in golden hamster BHK21 cells assessed as protection against virus-induced cytopathic effect after 3 to 4 days by MTT assay; assay type: functional, organism-based; conditions: Mammalian orthoreovirus 1, BHK-21; how it was run: as §2
# [5] = tested on: dengue virus type 2; assay: Antiviral activity against Dengue virus type 2 clinical isolate infected in golden hamster BHK21 cells assessed as protection against virus-induced cytopathic effect after 3 to 4 days by MTT assay; assay type: functional, organism-based; conditions: BHK-21; how it was run: as §2
# [6] = tested on: West Nile virus; assay: Antiviral activity against West Nile virus clinical isolate infected in golden hamster BHK21 cells assessed as protection against virus-induced cytopathic effect after 3 to 4 days by MTT assay; assay type: functional, organism-based; conditions: BHK-21; how it was run: as §2
# [7] = tested on: Human immunodeficiency virus 1; assay: Antiviral activity against HIV1 3B infected in human MT4 cells assessed as protection against virus-induced cytopathic effect after 4 days by MTT assay; assay type: functional, organism-based; conditions: Human immunodeficiency virus 1, 3B, MT4, 96 h
# How it was run: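 MT-4 cells (1×10^4/well) in RPMI with serial compound dilutions, infected with 100 CCID50 HIV-1 (m.o.i. 0.01). Viability read by MTT after 4 days at 37 °C. EC50 for 50% protection from cytopathicity obtained by linear regression versus untreated controls; mean of three determinations.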
# [8] = tested on: Human orthopneumovirus; assay: Antiviral activity against Human respiratory syncytial virus A2 ATCC VR 1540 infected in African green monkey Vero 76 cells assessed as protection against virus-induced cytopathic effect after 5 days by crystal violet staining-based plaque reduction assay; assay type: functional, organism-based; conditions: ATCC VR 1540, Vero 76, 120 h
# [9] = Cytotoxicity against human MT4 cells assessed as decrease in cell viability after 96 hrs by MTT assay; assay type: cell-based
# How it was run: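 Exponentially growing MT-4 cells seeded at 1×10^5 cells/mL in RPMI-1640 with 10% FBS and incubated with serial compound dilutions at 37 °C, 5% CO2. Viability read by MTT after 96 h. CC50 by linear regression versus untreated controls.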
# [10] = tested on: Yellow fever virus; assay: Potency index, ratio of azauridine EC50 to compound EC50 for Yellow fever virus 17D vaccine (Stamaril Pasteur J07B01); assay type: functional
# [11] = tested on: Vesicular stomatitis Indiana virus; assay: Antiviral activity against Vesicular stomatitis virus Indiana ATCC VR 158 infected in African green monkey Vero 76 cells assessed as protection against virus-induced cytopathic effect after 2 days by crystal violet staining-based plaque reduction assay; assay type: functional, organism-based; conditions: ATCC VR 158, Vero 76, 48 h
# [12] = tested on: Enterovirus C; assay: Antiviral activity against Enterovirus C Sabin […] infected in African green monkey Vero 76 cells assessed as protection against virus-induced cytopathic effect after 2 days by crystal violet staining-based plaque reduction assay; assay type: functional, organism-based; conditions: Vero 76, 48 h
# [13] = Selectivity index, ratio of CC50 for golden hamster BHK21 cells to EC50 for Yellow fever virus 17D; assay type: toxicity; conditions: read-out: Ratio CC50/EC50
# How it was run: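 Selectivity index calculated as BHK-21 CC50 divided by YFV EC50, both from MTT assays.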
# [14] = Cytotoxicity against bovine MDBK cells assessed as decrease in cell viability after 72 hrs by MTT assay; assay type: cell-based, Bos taurus; conditions: cattle
# How it was run: (§3)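 Uninfected MDBK (6×10^5 cells/mL, 10% horse serum) or BHK (1×10^6 cells/mL, 10% FBS) cells in MEM-Earle with serial compound dilutions at 37 °C, 5% CO2, run in parallel with the antiviral assays. Viability read by MTT after 72 h. CC50 by linear regression; mean of three determinations.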
# [15] = Cytotoxicity against African green monkey Vero 76 cells assessed as decrease in cell viability after 48 to 96 hrs by MTT assay; assay type: cell-based; conditions: chlorocebus sabaeus
# How it was run: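 Vero 76 cells seeded at 5×10^5 cells/mL in D-MEM with 10% FBS and incubated with serial compound dilutions at 37 °C, 5% CO2. Viability read by MTT after 48–96 h. CC50 by linear regression versus untreated controls.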
# [16] = Antiviral activity against Human enterovirus B Faulkner ATCC VR 185 infected in African green monkey Vero 76 cells assessed as protection against virus-induced cytopathic effect after 3 days by crystal violet staining-based plaque reduction assay; assay type: functional, cell-based; conditions: Faulkner ATCC VR 185, Vero 76, 72 h
# [17] = Cytotoxicity against African green monkey Vero 76 cells assessed as decrease in cell viability after 5 days by MTT assay; assay type: cell-based; conditions: chlorocebus sabaeus
# [18] = tested on: Bovine viral diarrhea virus 1; assay: Antiviral activity against Bovine viral diarrhea virus NADL ATCC VR 534 infected in bovine MDBK cells assessed as protection against virus-induced cytopathic effect after 3 to 4 days by MTT assay; assay type: functional, organism-based, Bovine viral diarrhea virus 1-NADL; conditions: Bovine viral diarrhea virus isolates and strains, ATCC VR 534, MDBK; how it was run: as §2
# [19] = Cytotoxicity against golden hamster BHK21 cells assessed as decrease in cell viability after 72 hrs by MTT assay; assay type: cell-based, Mesocricetus auratus, BHK-21; how it was run: as §3
# [20] = Selectivity index, ratio of CC50 for African green monkey Vero 76 cells to EC50 for Human coxsackievirus B5 Faulkner; assay type: toxicity; conditions: read-out: Ratio CC50/EC50
# How it was run: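 Selectivity index calculated as Vero 76 CC50 (MTT) divided by CVB-5 plaque-reduction EC50.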
# [21] = tested on: Yellow fever virus; assay: as §1, with “effect at 20 uM pretreated for 2 hrs followed by viral infection and measured” for “effect”, “24” for “3”, “36 hrs post infection” for “4 days”; assay type: functional, organism-based
# How it was run: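 Confluent BHK-21 monolayers inoculated at room temperature with YFV 17-D at 1 PFU/cell, adsorbed 60 min and washed. Compound at 20 µM (test) or 90 µM (6-azauridine reference) added 2 h before infection, during the 2 h infection, or in 2-h windows from 0 to 10 h p.i. Wells washed, refed until 10 h, CPE scored at 24–36 h p.i. Cells frozen and titred by plaque assay.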
# [22] = tested on: Yellow fever virus; conditions: Yellow fever virus 17D; vaccine (Stamaril Pasteur J07B01); at 20 µM
# [23] = Selectivity index, ratio of CC50 for bovine MDBK cells to EC50 for Bovine viral diarrhea virus NADL ATCC VR 534; assay type: toxicity; conditions: cattle, read-out: Ratio CC50/EC50
# How it was run: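 Selectivity index calculated as MDBK CC50 divided by BVDV EC50, both by MTT.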
SMILES,EC50 [1],EC50 [2],EC50 [3],EC50 [4],EC50 [5],EC50 [6],EC50 [7],EC50 [8],CC50 at 96 h [9],Ratio EC50 [10],EC50 [11],EC50 [12],selectivity ratio [13],CC50 at 72 h [14],CC50 [15],EC50 [16],CC50 at 120 h [17],EC50 [18],CC50 at 72 h [19],selectivity ratio [20],also measured
Cc1ccc(C2CC(c3ccc(Oc4ccccc4)cc3)=NN2c2ccc(S(N)(=O)=O)cc2)cc1 (stereo not given),> 86 µM,> 86 µM,1.8 µM,> 8 µM,> 9 µM,> 9 µM,> 7.2 µM,> 20 µM,7.2 µM,10,> 86 µM,> 86 µM,5,21 µM,86 µM,> 86 µM,20 µM,> 21 µM,8 to 9 µM,–,–
NS(=O)(=O)c1ccc(N2N=C(c3ccc(Oc4ccccc4)cc3)CC2c2ccccc2)cc1 (stereo not given),> 85 µM,> 85 µM,2.1 µM,> 11 µM,> 13 µM,> 13 µM,13 µM,> 35 µM,42 µM,10,> 85 µM,> 85 µM,6.2,5 µM,85 µM,3.5 µM,35 µM,> 5 µM,11 to 13 µM,24.3,–
NS(=O)(=O)c1ccc(N2N=C(c3ccc(OCc4ccccc4)cc3)CC2c2ccccc2F)cc1 (stereo not given),> 100 µM,> 100 µM,1.8 µM,> 92 µM,> 90 µM,> 90 µM,> 39 µM,> 100 µM,39 µM,10,> 100 µM,> 100 µM,50,> 100 µM,> 100 µM,> 100 µM,–,52 µM,90 to 92 µM,–,inhibition [21]: Active; inhibition [22]: Active; selectivity ratio [23]: > 1.9
NS(=O)(=O)c1ccc(N2N=C(c3ccc(OCc4ccccc4)cc3)CC2c2ccccc2)cc1 (stereo not given),> 100 µM,> 100 µM,2.2 µM,> 84 µM,> 80 µM,> 80 µM,> 100 µM,> 100 µM,> 100 µM,10,> 100 µM,> 100 µM,36.4,72 µM,> 100 µM,> 100 µM,–,> 72 µM,80 to 84 µM,–,inhibition [21]: Active; inhibition [22]: Active
Cc1ccc(C2CC(c3ccc(OCc4ccccc4)cc3)=NN2c2ccc(S(N)(=O)=O)cc2)cc1 (stereo not given),> 100 µM,> 100 µM,1.8 µM,> 32 µM,> 36 µM,> 36 µM,> 35 µM,> 100 µM,35 µM,10,> 100 µM,> 100 µM,20,80 µM,100 µM,13 µM,–,2.5 µM,32 to 36 µM,7.7,selectivity ratio [23]: 32
